Converted amounts (≈) assume the structure as drawn.
Legend:
[1] = AUC in Brown Norway rat iris and ciliary body administered topically after 3 hrs; type: ADME, tissue-based; parameters: time < 3 hr; concentration or dose not given beside the values; conditions: topical or ocular
Method in brief: (§1)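 Adult male Brown Norway rats (200−250 g) received a single topical 4 μL dose of 0.1% solution to each eye (5% cremaphor EL, 0.78% NaCl, 0.1% Na3PO4 in sterile water, pH 6.8). Composite design, three animals per group, sampled at 0.25, 1 and 3 h. Plasma taken by cardiac puncture. Eyes enucleated and PBS-rinsed, tissues dissected and homogenized. Parent drug measured by LC/MS/MS. AUC over 0−3 h.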

[2] = Aqueous solubility of the compound at pH 6.8; type: physicochemical
Plasma [3] = experiment: (§2) AUC in Brown Norway rat plasma administered topically after 3 hrs; type: ADME, cell-free; parameters: time < 3 hr; concentration or dose not given beside the values; conditions: topical_or_ocular, 3 h, BLD = below limit of detection; method in brief: as §1
[4] = test system: Iris and ciliary body (Rattus norvegicus); experiment: AUC in Brown Norway rat iris and ciliary body administered topically after 3 hrs; conditions: in vivo, topical_or_ocular, BLD = below limit of detection
[5] = Drug uptake in Brown Norway rat ciliary body administered topically after 1 hr; type: ADME, tissue-based; conditions: in vivo, topical_or_ocular
Method in brief: (§3)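 Abbreviated ocular PK in male Brown Norway rats, 200−250 g. Single topical 4 μL dose per eye of 0.1% solution in 5% cremaphor EL, 0.78% NaCl, 0.1% Na3PO4, water, pH 6.8. Three animals per group, sampled at 0.25, 1 and 3 h. Tissues homogenized in PBS with 10% acetonitrile.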

[6] = Drug uptake in Brown Norway rat iris administered topically after 1 hr; type: ADME, tissue-based; conditions: in vivo, topical_or_ocular; method in brief: as §3
Plasma [7] = experiment: Drug uptake in Brown Norway rat plasma administered topically after 3 hrs; type: ADME, cell-free; conditions: topical_or_ocular; method in brief: as §3
[8] = Drug uptake in Brown Norway rat aqueous humor administered topically after 3 hrs; type: ADME, tissue-based, Aqueous humor of eyeball; conditions: in vivo, topical_or_ocular; method in brief: as §3
[9] = Drug uptake in Brown Norway rat ciliary body administered topically after 3 hrs; type: ADME, tissue-based; conditions: in vivo, topical_or_ocular; method in brief: as §3
[10] = Drug uptake in Brown Norway rat iris administered topically after 3 hrs; type: ADME, tissue-based; conditions: in vivo, topical_or_ocular; method in brief: as §3
[11] = Drug uptake in Brown Norway rat cornea administered topically after 3 hrs; type: ADME, tissue-based; conditions: in vivo, topical_or_ocular; method in brief: as §3
[12] = Tmax in Brown Norway rat plasma administered topically; type: ADME, cell-free; conditions: topical or ocular
Method in brief: (§4)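 Male Brown Norway rats, 200−250 g, dosed once topically with 4 μL of a 0.02% clinical formulation per eye. Composite design with 3 animals per time point. Cornea, aqueous humor, iris/ciliary body and plasma collected at 0 (untreated), 0.083, 0.25, 0.5, 1, 3, 6 and 24 h. Eyes rinsed in PBS after enucleation.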

[13] = Tmax in Brown Norway rat iris administered topically; type: ADME, tissue-based; conditions: topical or ocular; method in brief: as §4
[14] = Tmax in Brown Norway rat cornea administered topically; type: ADME, tissue-based; conditions: topical or ocular; method in brief: as §4
[15] = Tmax in Brown Norway rat aqueous humor administered topically; type: ADME, tissue-based, Aqueous humor of eyeball; conditions: topical or ocular; method in brief: as §4
[16] = Cmax in Brown Norway rat plasma administered topically; type: ADME, cell-free; conditions: topical or ocular; method in brief: as §4
[17] = Cmax in Brown Norway rat iris administered topically; type: ADME, tissue-based; conditions: topical or ocular; method in brief: as §4
[18] = Cmax in Brown Norway rat cornea administered topically; type: ADME, tissue-based; conditions: topical or ocular; method in brief: as §4
[19] = Cmax in Brown Norway rat aqueous humor administered topically; type: ADME, tissue-based, Aqueous humor of eyeball; conditions: topical or ocular; method in brief: as §4
[20] = AUC (0 to last) in Brown Norway rat cornea administered topically; type: ADME, tissue-based; parameters: time 0 - last; conditions: topical or ocular; method in brief: as §4
[21] = AUC (0 to last) in Brown Norway rat aqueous humor administered topically; type: ADME; parameters: time 0 - last; conditions: topical or ocular; method in brief: as §4
Cannabinoid receptor 2 = Cannabinoid receptor 2 (Homo sapiens, UniProt P34972); experiment: Agonist activity at CB2 receptor (unknown origin)
Chain of Cannabinoid receptor 2 (P34972 whole entry): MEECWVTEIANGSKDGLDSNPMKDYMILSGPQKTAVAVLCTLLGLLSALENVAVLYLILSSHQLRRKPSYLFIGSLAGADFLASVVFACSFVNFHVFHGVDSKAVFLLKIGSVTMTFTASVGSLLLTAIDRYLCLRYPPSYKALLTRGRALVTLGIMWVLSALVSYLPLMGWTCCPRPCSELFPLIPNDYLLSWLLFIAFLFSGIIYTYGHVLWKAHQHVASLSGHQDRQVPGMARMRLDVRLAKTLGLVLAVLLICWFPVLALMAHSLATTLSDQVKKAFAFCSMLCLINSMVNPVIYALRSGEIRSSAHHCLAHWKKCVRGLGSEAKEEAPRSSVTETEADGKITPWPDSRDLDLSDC

Cannabinoid receptor 1 = Cannabinoid receptor 1 (Homo sapiens, UniProt P21554); experiment: Agonist activity at CB1 receptor (unknown origin)
Chain of Cannabinoid receptor 1 (P21554 whole entry): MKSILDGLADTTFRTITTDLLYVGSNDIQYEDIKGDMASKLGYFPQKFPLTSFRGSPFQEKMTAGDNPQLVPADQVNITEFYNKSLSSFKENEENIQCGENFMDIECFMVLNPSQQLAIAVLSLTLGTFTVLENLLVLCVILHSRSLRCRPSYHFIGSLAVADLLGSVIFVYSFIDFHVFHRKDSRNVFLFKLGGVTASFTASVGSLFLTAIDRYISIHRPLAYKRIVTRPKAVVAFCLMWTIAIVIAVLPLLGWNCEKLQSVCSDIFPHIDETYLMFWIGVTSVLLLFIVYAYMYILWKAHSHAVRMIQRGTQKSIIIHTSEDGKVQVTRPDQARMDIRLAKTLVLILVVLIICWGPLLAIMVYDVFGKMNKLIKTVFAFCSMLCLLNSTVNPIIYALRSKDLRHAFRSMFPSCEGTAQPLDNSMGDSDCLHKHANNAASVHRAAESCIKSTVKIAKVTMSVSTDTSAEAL

[22] = as §2; type: ADME, cell-free; parameters: time < 3 hr; concentration or dose not given beside the values; conditions: Brown Norway, topical or ocular; method in brief: as §1

Q: For `CCOC(=O)c1c(C)cc2nc(COC(=O)NCCOC(=O)c3cccnc3)n(-c3ccccc3S(=O)(=O)NC)c(=O)c2c1C`, which AUC at 3 h [1] is on record?
A: Its AUC at 3 h is 0.213 µM·h.

Q: And the solubility ([2]; buffer)?
A: Its solubility is “soluble”.

Q: And the AUC (Plasma [3])?
A: The AUC was “BLD”.

Q: What does the source list for `CCOC(=O)c1c(C)cc2nc(COC(=O)NCCOC(=O)CCN)n(-c3ccccc3S(=O)(=O)NC)c(=O)c2c1C`?
A: solubility ([2]; buffer): soluble; AUC (Plasma [3]): BLD; AUC [4]: BLD

Q: Which Drug uptake [5] does the source give for `CCOC(=O)c1c(C)cc2nc(COC(=O)NCCO)n(-c3ccccc3S(=O)(=O)NC)c(=O)c2c1C` [SAD448] here?
A: The Drug uptake was “Not Active”.

Q: And the Drug uptake [6]?
A: The Drug uptake was “Not Active”.

Q: And the Drug uptake (Plasma [7])?
A: The Drug uptake was “Not Active”.

Q: And the Drug uptake [8]?
A: Its Drug uptake is “Not Active”.

Q: What about the Drug uptake [9] of the same molecule?
A: The Drug uptake was “Not Active”.

Q: What about the Drug uptake [10] of the same molecule?
A: The Drug uptake was “Not Active”.

Q: What about the Drug uptake [11] of the same molecule?
A: Its Drug uptake is “Not Active”.

Q: And the Tmax [12]?
A: The Tmax was 4.98 min.

Q: What about the Tmax [13] of the same molecule?
A: The Tmax was 4.98 min.

Q: What about the Tmax [14] of the same molecule?
A: The Tmax was 4.98 min.

Q: What about the Tmax [15] of the same molecule?
A: The Tmax was 4.98 min.

Q: And the Cmax [16]?
A: Its Cmax is 9 nM.

Q: And the Cmax [17]?
A: Its Cmax is 18 nM.

Q: What about the Cmax [18] of the same molecule?
A: Its Cmax is 50 nM.

Q: And the Cmax [19]?
A: The Cmax was 82 nM.

Q: And the AUC(0-t) [20]?
A: Its AUC(0-t) is 0.043 µM·h.

Q: What about the AUC(0-t) [21] of the same molecule?
A: The AUC(0-t) was 0.05 µM·h.

Q: And the solubility ([2]; aqueous medium, read-out: solubility)?
A: The solubility was 340 µM (≈ 181 µg/mL).

Q: What about the IC50 (Cannabinoid receptor 2) of the same molecule?
A: The IC50 was 3.5 nM.

Q: And the IC50 (Cannabinoid receptor 1)?
A: Its IC50 is 94 nM.

Q: And the AUC at 3 h [22]?
A: Its AUC at 3 h is 0.014 µM·h.

Q: And the AUC [4]?
A: Its AUC is “BLD”.

Q: What does the source list for `CCOC(=O)c1c(C)cc2nc(COC(=O)NCCOC(=O)C3CCCCN3)n(-c3ccccc3S(=O)(=O)NC)c(=O)c2c1C` (stereo not drawn)?
A: AUC at 3 h [1]: 0.0367 µM·h; solubility ([2]; buffer): soluble; AUC at 3 h [22]: 0.0118 µM·h

Q: What does the source list for `CCOC(=O)c1c(C)cc2nc(COC(=O)NCCOC(=O)[C@H](NC(=O)[C@@H](N)C(C)C)C(C)C)n(-c3ccccc3S(=O)(=O)NC)c(=O)c2c1C`?
A: AUC at 3 h [1]: 0.104 µM·h; solubility ([2]; buffer): soluble; AUC (Plasma [3]): BLD

Q: Which AUC at 3 h [1] does the source give for `CCOC(=O)c1c(C)cc2nc(COC(=O)NCCOP(=O)(O)O)n(-c3ccccc3S(=O)(=O)NC)c(=O)c2c1C` here?
A: Its AUC at 3 h is 0.017 µM·h.

Q: What about the solubility ([2]; buffer) of the same molecule?
A: The solubility was “soluble”.

Q: And the AUC at 3 h [22]?
A: Its AUC at 3 h is 0.01 µM·h.

Q: With `CCOC(=O)c1c(C)cc2nc(COC(=O)NCCOC(=O)CN)n(-c3ccccc3S(=O)(=O)NC)c(=O)c2c1C` as the molecule, how does the AUC at 3 h [1] read?
A: Its AUC at 3 h is 0.0174 µM·h.

Q: What about the solubility ([2]; buffer) of the same molecule?
A: The solubility was “soluble”.

Q: What about the AUC at 3 h [22] of the same molecule?
A: Its AUC at 3 h is 0.0039 µM·h.

Q: Which AUC at 3 h [1] does the source give for `CCOC(=O)c1c(C)cc2nc(COC(=O)NCCOC(=O)CN3CCCCC3)n(-c3ccccc3S(=O)(=O)NC)c(=O)c2c1C` here?
A: The AUC at 3 h was 0.321 µM·h.

Q: And the solubility ([2]; buffer)?
A: Its solubility is “soluble”.

Q: And the AUC (Plasma [3])?
A: Its AUC is “BLD”.

Q: For `CCOC(=O)c1c(C)cc2nc(COC(=O)NCCOC(=O)[C@@H](NC(=O)[C@H](N)C(C)C)C(C)C)n(-c3ccccc3S(=O)(=O)NC)c(=O)c2c1C`, which solubility ([2]; buffer) is on record?
A: Its solubility is “soluble”.

Q: With `CCOC(=O)c1c(C)cc2nc(COC(=O)NCCOC(=O)c3cn4ccccc4n3)n(-c3ccccc3S(=O)(=O)NC)c(=O)c2c1C` as the molecule, how does the solubility ([2]; buffer) read?
A: Its solubility is “soluble”.

Q: And the AUC (Plasma [3])?
A: The AUC was “BLD”.

Q: What about the AUC [4] of the same molecule?
A: The AUC was “BLD”.

Q: With `CCOC(=O)c1c(C)cc2nc(COC(=O)NCCOC(=O)[C@H](N)c3ccccc3Cl)n(-c3ccccc3S(=O)(=O)NC)c(=O)c2c1C` as the molecule, how does the solubility ([2]; buffer) read?
A: The solubility was “soluble”.

Q: What about the AUC at 3 h [22] of the same molecule?
A: The AUC at 3 h was 0.0036 µM·h.

Q: What about the AUC [4] of the same molecule?
A: The AUC was “BLD”.

Q: Which AUC at 3 h [1] does the source give for `CCOC(=O)c1c(C)cc2nc(COC(=O)NCCOC(=O)[C@@H](N)C(C)C)n(-c3ccccc3S(=O)(=O)NC)c(=O)c2c1C` here?
A: Its AUC at 3 h is 0.04 µM·h.

Q: What about the solubility ([2]; buffer) of the same molecule?
A: Its solubility is “soluble”.

Q: And the AUC at 3 h [22]?
A: The AUC at 3 h was 0.02 µM·h.

From ChEMBL document CHEMBL2396634, “An effective prodrug strategy to selectively enhance ocular exposure of a cannabinoid receptor (CB1/2) agonist” (J Med Chem, 2013)
